ChEMBL document CHEMBL1158782, “Cytotoxic germacrane sesquiterpenes from the aerial parts of Santolina insularis” (J Nat Prod, 2005)

What was measured:
[1] = Cytotoxicity against mouse peritoneal macrophages cells after 24 hrs by MTT assay; type: cell-based; conditions: Macrophage
Procedure, shortened: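 Mouse cells harvested 4 days after intraperitoneal 10% thioglycollate, about 70% macrophages. Plated at 1 × 10^5/well and left to adhere for 3 h in DMEM with 10% FBS, 2 mM L-glutamine, 25 mM HEPES, antibiotics and 5 mM sodium pyruvate at 37 °C. Treated 24 h with compounds at 0.1-10 µg/mL. MTT (5 mg/mL) for 3 h, DMSO solubilization, OD490 read.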

[2] = system: Caco-2; test: Cytotoxicity against human Caco-2 cells after 24 hrs by MTT assay; type: functional, cell-based; conditions: Caco-2, 24 h
Procedure, shortened: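 Caco-2 cells kept in DMEM with 10% FBS, 25 mM HEPES, 100 U/mL penicillin and 100 µg/mL streptomycin at 37 °C under humidified 5% CO2. Seeded at 1 × 10^4/well for 48 h, then exposed to compounds (0.1-10 µg/mL) for 24 h. MTT (5 mg/mL) added for 3 h at 37 °C, formazan dissolved in DMSO, OD490 read. IC50 reported.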

Row | SMILES | IC50 [1] | IC50 [2]
1 | C=C1C[C@@H](O)/C=C(\C)CC[C@@H](C(C)C)[C@@H](O)C1 | ≥ 10 mg/L | –
2 | C=C1C[C@@H](O)[C@H](O)[C@]2(C)CC[C@@H](C(C)C)[C@@H](O)[C@@H]1O2 | ≥ 10 mg/L | 3.7 µM
3 | C=C1C[C@@H](O)[C@H](O)/C(C)=C\C[C@@H](C(C)C)[C@@H](O)[C@@H]1O | ≥ 10 mg/L | –
4 | C=C1CC[C@@H](C(C)C)[C@@H](O)/C=C(\C)[C@H](O)CC1=O | ≥ 10 mg/L | –
5 | C/C1=C\[C@H](O)C[C@]2(C)O[C@H]2[C@H](O)[C@H](C(C)C)CC1 | ≥ 10 mg/L | –
6 | C/C1=C\[C@H](O)C/C(C)=C/[C@H](O)[C@H](C(C)C)CC1 | ≥ 10 mg/L | –
7 | CC(C)[C@@H]1CC[C@]2(C)O[C@H]2[C@H](O)C[C@]2(C)O[C@H]2[C@@H]1O | ≥ 10 mg/L | –
8 | C/C1=C/C[C@@H](C(C)C)[C@@H](O)[C@@H]2O[C@@]2(C)C[C@@H](O)[C@@H]1O | ≥ 10 mg/L | 1.1 µM
9 | CC(=O)O[C@H]1/C=C(\C)CC[C@@H](C(C)C)[C@@H](O)[C@@H]2O[C@@]2(C)C1 | ≥ 10 mg/L | –
